# According to ChEMBL document CHEMBL2169847, “New tricks for an old natural product: discovery of highly potent evodiamine derivatives as novel antitumor agents by systemic structure-activity relationship analysis and biological evaluations” (J Med Chem, 2012):
# The source made the active and inactive calls. No cut-off for these calls is given here.
# Legend:
# [1] = target: T1, DNA topoisomerase 1 (Homo sapiens) (UniProt P11387); experiment: Inhibition of Top1 assessed as suppression of supercoiled pBR322 DNA relaxation measuring appearance of short DNA fragments at 100 uM incubated for 15 mins by electrophoresis method
# T1 sequence (whole entry): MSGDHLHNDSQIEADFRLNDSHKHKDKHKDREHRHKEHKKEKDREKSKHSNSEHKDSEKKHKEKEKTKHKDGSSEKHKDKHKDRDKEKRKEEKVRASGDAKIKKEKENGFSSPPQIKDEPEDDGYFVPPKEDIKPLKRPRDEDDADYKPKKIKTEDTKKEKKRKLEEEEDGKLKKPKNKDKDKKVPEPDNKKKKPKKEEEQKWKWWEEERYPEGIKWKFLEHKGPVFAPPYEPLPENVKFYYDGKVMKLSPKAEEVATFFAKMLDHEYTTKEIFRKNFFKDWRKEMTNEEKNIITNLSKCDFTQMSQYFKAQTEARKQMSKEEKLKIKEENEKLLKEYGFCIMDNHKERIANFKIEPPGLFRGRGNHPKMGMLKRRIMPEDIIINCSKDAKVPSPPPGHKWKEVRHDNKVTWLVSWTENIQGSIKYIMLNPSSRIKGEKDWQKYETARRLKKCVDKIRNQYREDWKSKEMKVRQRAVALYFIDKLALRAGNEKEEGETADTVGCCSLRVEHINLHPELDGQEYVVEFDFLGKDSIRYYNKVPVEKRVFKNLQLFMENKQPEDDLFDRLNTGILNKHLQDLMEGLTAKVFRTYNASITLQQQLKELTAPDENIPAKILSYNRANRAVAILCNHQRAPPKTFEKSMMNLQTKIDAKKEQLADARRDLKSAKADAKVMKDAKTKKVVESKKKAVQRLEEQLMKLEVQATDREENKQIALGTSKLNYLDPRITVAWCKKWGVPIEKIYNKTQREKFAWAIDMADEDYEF
# MDA-MB-435 = experiment: Cytotoxicity against human MDA-MB-435 cells incubated for 72 hrs by MTT assay; type: functional; settings: MDA-MB-435, 72 h
# How it was run: (§1)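 MTT assay. Cells seeded at 5 × 10³/well and grown 24 h at 37 °C, 5% CO₂. Compounds added at several concentrations in triplicate wells, with 0.1% DMSO control, for 72 h. MTT then added for 4 h, formazan dissolved in DMSO, and absorbance read at 570 nm. GI₅₀ by Logit method; three experiments.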
# HCT-116 [2] = experiment: Cytotoxicity against human HCT116 cells incubated for 72 hrs by MTT assay; type: functional; settings: HCT-116, 72 h; how it was run: as §1
# A549 = experiment: Cytotoxicity against human A549 cells incubated for 72 hrs by MTT assay; type: functional; settings: A549, 72 h; how it was run: as §1
# Mus musculus = experiment: Toxicity in BALB/C nude mouse xenografted with human HCT116 cells assessed as reduction in body weight at 2 mg/kg, ip administered as a single dose on 17th day and measured on 30 to 33 days post implantation; type: organism-based, HCT-116; parameters: dose 2 mg/kg, route intraperitoneal; settings: in vivo
# How it was run: (§2)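 Cells implanted subcutaneously in right axilla of nude mice; dosing began at tumor volume about 100−300 mm³ (day 17). Randomized, six mice per treatment group and eight controls; ip injection. Tumor volume by caliper, TV = 1/2 × a × b², with body weight every 4 days. Mice sacrificed day 30−33 and tumors removed. Mean SEM, Student's t test versus control.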
# HCT-116 [3] = experiment: Antitumor activity against human HCT116 cells xenografted in BALB/C nude mouse assessed as tumor growth inhibition at 2 mg/kg, ip administered as a single dose on 17th day and measured on 30 to 33 days post implantation; type: functional, organism-based; parameters: dose 2 mg/kg; how it was run: as §2
# Nucleic Acid [4] = experiment: Binding affinity at calf thymus DNA minor groove assessed as displacement of Hoechst 33258 dye incubated for 20 mins by microplate reader based assay; type: nucleic-acid assay; settings: Bos taurus
# [5] = target: T1, DNA topoisomerase 1 (Homo sapiens); experiment: Inhibition of Top1 assessed as stabilization of Top1-pUC19 DNA cleavage complex measuring increase of nicked DNA at 100 uM incubated for 15 mins by electrophoresis method
# [6] = target: DNA topoisomerase 2-alpha (Homo sapiens) (UniProt P11388); experiment: Inhibition of human Top2alpha assessed as stabilization of Top2-pBr322 DNA cleavage complex measuring linear DNA formation at 100 uM incubated for 20 mins by electrophoresis method
# How it was run: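 Top2α drug screening kit with 8 units hTop2α and pBR322 plasmid. After reaction, proteinase K (200 μg/mL final) 20 min at 50 °C. Electrophoresis in TAE with 0.5 μg/mL ethidium bromide to resolve nicked, linear, relaxed and supercoiled forms.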
# Nucleic Acid [7] = experiment: Induction of DNA intercalation in Escherichia coli pBR322 DNA assessed as induction of supercoiled DNA at 100 uM incubated for 15 mins by electrophoresis based Top1 unwinding assay; type: nucleic-acid assay
# Nucleic Acid [8] = experiment: Binding affinity at calf thymus DNA at 50 uM after 20 mins by UV/vis absorbance titration based assay; type: nucleic-acid assay; settings: Bos taurus
# How it was run: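 ct-DNA in DPBS pH 7.4, concentration set by A260 (13200 M⁻¹/cm per bp). Compounds at 50 μM in DPBS with 1% DMSO, with or without ct-DNA 0−100 μM. After 20 min equilibration at room temperature, absorption spectra recorded over 220−400 nm in a microplate reader. Hypochromic or bathochromic shifts taken as the sign of binding.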
# [9] = target: DNA topoisomerase 2-alpha (Homo sapiens) (UniProt P11388); experiment: Inhibition of human Top2alpha assessed as suppression of supercoiled pBR322 DNA relaxation at 50 uM incubated for 30 mins by electrophoresis method
# DNA topoisomerase 2-alpha (Homo sapiens), sequence (P11388 whole entry): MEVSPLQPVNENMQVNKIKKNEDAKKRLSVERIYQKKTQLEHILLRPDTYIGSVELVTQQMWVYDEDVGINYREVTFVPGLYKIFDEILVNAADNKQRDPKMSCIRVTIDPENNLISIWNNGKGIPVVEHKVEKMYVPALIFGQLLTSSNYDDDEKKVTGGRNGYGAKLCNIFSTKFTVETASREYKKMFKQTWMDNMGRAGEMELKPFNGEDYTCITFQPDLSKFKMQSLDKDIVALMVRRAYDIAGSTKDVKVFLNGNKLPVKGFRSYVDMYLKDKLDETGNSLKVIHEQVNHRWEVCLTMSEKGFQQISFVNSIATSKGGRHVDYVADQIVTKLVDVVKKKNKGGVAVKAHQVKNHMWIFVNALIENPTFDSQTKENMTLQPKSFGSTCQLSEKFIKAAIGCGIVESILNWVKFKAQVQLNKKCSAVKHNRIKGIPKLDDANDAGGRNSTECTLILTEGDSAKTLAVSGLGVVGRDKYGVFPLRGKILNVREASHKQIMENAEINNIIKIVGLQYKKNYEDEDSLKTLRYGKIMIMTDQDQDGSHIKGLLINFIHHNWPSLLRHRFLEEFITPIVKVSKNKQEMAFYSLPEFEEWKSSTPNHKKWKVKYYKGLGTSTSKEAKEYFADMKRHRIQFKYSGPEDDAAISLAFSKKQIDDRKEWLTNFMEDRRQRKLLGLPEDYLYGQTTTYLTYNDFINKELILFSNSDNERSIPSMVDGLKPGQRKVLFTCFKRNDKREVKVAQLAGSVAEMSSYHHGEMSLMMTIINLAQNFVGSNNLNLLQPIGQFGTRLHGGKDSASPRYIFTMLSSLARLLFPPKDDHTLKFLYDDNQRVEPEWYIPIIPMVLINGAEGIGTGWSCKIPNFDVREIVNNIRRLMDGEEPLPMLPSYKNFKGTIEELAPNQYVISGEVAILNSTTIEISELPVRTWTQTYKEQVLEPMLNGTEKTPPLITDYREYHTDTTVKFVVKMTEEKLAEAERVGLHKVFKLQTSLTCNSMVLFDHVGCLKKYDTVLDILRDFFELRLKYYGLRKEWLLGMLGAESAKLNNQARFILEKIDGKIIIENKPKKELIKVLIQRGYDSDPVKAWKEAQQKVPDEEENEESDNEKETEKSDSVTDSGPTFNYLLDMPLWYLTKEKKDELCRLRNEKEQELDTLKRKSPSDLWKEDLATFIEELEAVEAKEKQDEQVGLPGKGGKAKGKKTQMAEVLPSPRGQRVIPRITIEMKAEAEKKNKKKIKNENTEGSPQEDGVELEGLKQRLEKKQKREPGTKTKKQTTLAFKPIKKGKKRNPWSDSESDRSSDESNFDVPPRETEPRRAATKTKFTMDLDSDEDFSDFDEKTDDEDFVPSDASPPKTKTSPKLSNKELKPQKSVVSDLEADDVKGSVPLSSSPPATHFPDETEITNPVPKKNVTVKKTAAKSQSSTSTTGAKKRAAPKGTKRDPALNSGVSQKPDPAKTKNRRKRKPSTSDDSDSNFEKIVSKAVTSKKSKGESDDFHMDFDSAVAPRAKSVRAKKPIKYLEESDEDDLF
SMILES,GI50 (MDA-MB-435) [µM],GI50 (HCT-116 [2]) [µM],GI50 (A549) [µM],further results
CN1c2ccc(O)cc2C(=O)N2CCc3c([nH]c4ccc(O)cc34)C21 (stereo not given),0.003,0.007,0.75,inhibition [1]: Active; Activity (Mus musculus): Toxic; TGI (HCT-116 [3]): Active; Activity (Nucleic Acid [4]): inactive; inhibition [5]: Active; inhibition [6]: inactive; Activity (Nucleic Acid [7]): inactive; Activity (Nucleic Acid [8]): inactive; inhibition [9]: Active
Cc1cccc2c1N(C)C1c3[nH]c4ccccc4c3CCN1C2=O (stereo not given),0.084,0.011,0.23,inhibition [1]: Active
COc1cccc2c1C(=O)N1CCc3c([nH]c4ccccc34)C1N2C (stereo not given),22.3,19.7,128,–
O=C1c2cc(F)ccc2NC2c3[nH]c4ccccc4c3CCN12 (stereo not given),> 200,> 200,> 200,–
COc1ccc2c(c1)C(=O)N1CCc3c(n(C(=O)c4ccc(Cl)cc4)c4ccccc34)C1N2C (stereo not given),184,88.7,> 200,–
COc1ccc2[nH]c3c(c2c1)CCN1C(=O)c2c(OC)cccc2N(C)C31 (stereo not given),21,42,98,–
COc1ccc2[nH]c3c(c2c1)CCN1C(=O)c2cc(Cl)ccc2N(C)C31 (stereo not given),2,0.004,13,–
CN1c2cccc(O)c2C(=O)N2CCc3c([nH]c4ccc(O)cc34)C21 (stereo not given),0.013,0.009,0.23,inhibition [1]: Active; Activity (Nucleic Acid [4]): inactive; inhibition [5]: Active; inhibition [6]: inactive; Activity (Nucleic Acid [7]): inactive; Activity (Nucleic Acid [8]): inactive
CN1c2ccccc2CN2CCc3c([nH]c4ccccc34)C21 (stereo not given),16.2,> 200,> 200,–
CC(=O)Nc1ccc2c(c1)C(=O)N1CCc3c([nH]c4ccccc34)C1N2C (stereo not given),59.1,70.5,> 200,–
COc1cc([C@@H]2c3cc4c(cc3[C@@H](O[C@@H]3O[C@@H]5CO[C@@H](C)O[C@H]5[C@H](O)[C@H]3O)[C@H]3COC(=O)[C@H]23)OCO4)cc(OC)c1O,–,–,–,inhibition [6]: Active; inhibition [9]: Active
COc1ccc2[nH]c3c(c2c1)CCN1C(=O)c2cc(N)ccc2N(C)C31 (stereo not given),12,6.6,62,inhibition [9]: Active
CN1c2ccccc2C(=O)N2CCc3c(n(C(=O)c4ccc(Cl)cc4)c4ccc(Br)cc34)C21 (stereo not given),38.7,19.7,22.5,–
CN1c2ccc(Br)cc2C(=O)N2CCc3c(n(C(=O)c4ccc(Cl)cc4)c4ccccc34)C21 (stereo not given),8.72,39.7,> 200,–
C#CCOc1ccc2[nH]c3c(c2c1)CCN1C(=O)c2ccccc2N(C)C31 (stereo not given),4.39,14,> 200,–
CN1c2ccccc2C(=O)N2CCc3c([nH]c4ccc(OC(=O)C5CC5)cc34)C21 (stereo not given),0.08,0.01,1.9,–
CN1c2ccccc2C(=O)N2CCc3c([nH]c4ccc(F)cc34)C21 (stereo not given),27.4,8.56,6.85,–
CN1c2cccc(F)c2C(=O)N2CCc3c([nH]c4ccccc34)C21 (stereo not given),42.6,> 200,200,–
